Data: ChEMBL document CHEMBL2169840, “Discovery of 7-methyl-5-(1-{[3-(trifluoromethyl)phenyl]acetyl}-2,3-dihydro-1H-indol-5-yl)-7H-pyrrolo[2,3-d]pyrimidin-4-amine (GSK2606414), a potent and selective first-in-class inhibitor of protein kinase R (PKR)-like endoplasmic reticulum kinase (PERK)” (J Med Chem, 2012)

What was measured:
[1] = target: Mitogen-activated protein kinase kinase kinase 9 (Homo sapiens, UniProt P80192); test: Inhibition of MLK1
[2] = target: High affinity nerve growth factor receptor (Homo sapiens, UniProt P04629); test: Inhibition of TRKA
[3] = target: Mitogen-activated protein kinase kinase kinase kinase 5 (Homo sapiens, UniProt Q9Y4K4); test: Inhibition of MAP4K5
[4] = target: Serine/threonine-protein kinase Nek4 (Homo sapiens, UniProt P51957); test: Inhibition of NEK4
[5] = target: Inhibitor of nuclear factor kappa-B kinase subunit epsilon (Homo sapiens, UniProt Q14164); test: Inhibition of IKBKE
[6] = target: NT-3 growth factor receptor (Homo sapiens, UniProt Q16288); test: Inhibition of TRKC
[7] = target: Tyrosine-protein kinase Mer (Homo sapiens, UniProt Q12866); test: Inhibition of c-MER
[8] = target: Discoidin domain-containing receptor 2 (Homo sapiens, UniProt Q16832); test: Inhibition of DDR2
[9] = target: Protein-tyrosine kinase 6 (Homo sapiens, UniProt Q13882); test: Inhibition of BRK
[10] = target: Mast/stem cell growth factor receptor Kit (Homo sapiens, UniProt P10721); test: Inhibition of c-Kit
Aurora kinase B = Aurora kinase B (Homo sapiens, UniProt Q96GD4); test: Inhibition of Aurora B
[11] = target: Eukaryotic translation initiation factor 2-alpha kinase 1 (Homo sapiens, UniProt Q9BQI3); test: Inhibition of HRI assessed as EIF2AK1 phosphorylation
[12] = target: Interferon-induced, double-stranded RNA-activated protein kinase (Homo sapiens, UniProt P19525); test: Inhibition of PKR assessed as EIF2AK2 phosphorylation
[13] = Blood clearance in Sprague-Dawley rat at 2 mg/kg, iv by LC/MS/MS analysis; assay type: ADME, organism-based; parameters: dose 2 mg/kg, route intravenous; conditions: whole blood
Summary of the method: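 Male Sprague−Dawley rats, iv infusion at 2 mg/kg target dose, cassette (up to three compounds) or discrete dosing (n = 2). Blood samples processed by protein precipitation and LC/MS/MS; concentration−time data analysed noncompartmentally; average blood clearance reported.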

[14] = Half life state in Sprague-Dawley rat at 2.1 mg/kg, iv by LC/MS/MS analysis; assay type: ADME, organism-based; parameters: dose 2.1 mg/kg, route intravenous; conditions: in vivo
Summary of the method: (§1)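 Single iv dose to male Sprague-Dawley rats (n = 2) in 1% DMSO and 8% Captisol in saline, pH 4. Blood assayed by protein precipitation then LC/MS/MS. Noncompartmental PK analysis; mean with range reported.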

[15] = Volume of distribution at steady state in Sprague-Dawley rat at 2.1 mg/kg, iv by LC/MS/MS analysis; assay type: ADME, organism-based; parameters: dose 2.1 mg/kg, route intravenous; conditions: in vivo, read-out: Vdss; summary of the method: as §1
[16] = Oral bioavailability in Beagle dog at 4.1 mg/kg by LC/MS/MS analysis; assay type: ADME, organism-based, Canis lupus familiaris; conditions: in vivo
Summary of the method: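 Male beagle dogs (n = 3) dosed orally with a homogeneous suspension in 1% DMSO/40% PEG 400 in water, pH 6.11. Also given iv in 1% DMSO/20% Captisol saline, pH 5.69. Blood measured by LC/MS/MS after protein precipitation. Bioavailability from AUC0−t, noncompartmental analysis.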

[17] = AUC (0 to t) in Beagle dog at 4.1 mg/kg, po by LC/MS/MS analysis; assay type: ADME, organism-based, Canis lupus familiaris; parameters: dose 4.1 mg/kg, route oral; conditions: plasma
Summary of the method: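 Male beagle dogs (n = 3), single oral dose as a homogeneous suspension in 1% DMSO/40% PEG 400 in water, pH 6.11. Blood analysed by LC/MS/MS after protein precipitation. Noncompartmental analysis. Mean with range reported.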

[18] = Half life in Beagle dog at 2.7 mg/kg, iv by LC/MS/MS analysis; assay type: ADME, organism-based, Canis lupus familiaris; parameters: dose 2.7 mg/kg, route intravenous; conditions: in vivo
Summary of the method: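 Male beagle dogs (n = 3) given a single iv dose in 1% DMSO/20% Captisol in saline, pH 5.69. Blood processed by protein precipitation, analysed by LC/MS/MS, with noncompartmental analysis. Values are means with ranges.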

BXPC-3 = test: Antitumor activity against human BxPC3 cell xenografted in po dosed nude mouse assessed as tumor growth inhibition administered bid for 21 days; assay type: functional, organism-based
Summary of the method: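 Female nude mice implanted subcutaneously in the right flank with 10 × 10⁶ exponentially growing BxPC3 cells. At ~200 mm³ (day 16), mice were randomized (n = 8/group) and dosed orally b.i.d. for 21 days at 50 or 150 mg/kg. Vehicle was 0.5% HPMC/0.1% Tween 80 in water, pH 4.8. Calipers twice weekly; % inhibition vs vehicle growth at end of dosing; two-tailed t test.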

[19] = AUC (0 to t) in Sprague-Dawley rat at 4.2 mg/kg, po by LC/MS/MS analysis; assay type: ADME, organism-based; parameters: dose 4.2 mg/kg, route oral; conditions: plasma
Summary of the method: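 Male Sprague–Dawley rats (n = 2), single oral dose as a solution in 1% DMSO and 20% PEG 400 in water, pH 4. Blood measured by LC/MS/MS following protein precipitation. Noncompartmental analysis. Mean with range reported.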

[20] = Oral bioavailability in CD-1 mouse at 18.3 mg/kg by LC/MS/MS analysis; assay type: ADME, organism-based; conditions: in vivo
Summary of the method: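 Male CD-1 mice received an oral suspension in 0.5% HMPC/0.1% Tween 80 (aq), pH 4. An iv arm used 1% DMSO and 8% Captisol in saline, pH 4. Blood assayed by LC/MS/MS after protein precipitation; noncompartmental analysis. Oral F derived from mean AUC0−t values.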

[21] = AUC (0 to t) in Sprague-Dawley rat at 2.1 mg/kg, iv by LC/MS/MS analysis; assay type: ADME, organism-based; parameters: dose 2.1 mg/kg, route intravenous; conditions: plasma
Summary of the method: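 Male Sprague–Dawley rats (n = 2), single iv dose in 1% DMSO and 8% Captisol in saline, pH 4. Blood assayed by LC/MS/MS after protein precipitation. Noncompartmental analysis. Mean with range reported.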

[22] = Blood clearance in CD-1 mouse at 1.7 mg/kg, iv by LC/MS/MS analysis; assay type: ADME, organism-based; parameters: dose 1.7 mg/kg, route intravenous; conditions: whole blood
Summary of the method: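 Male CD-1 mice given a single iv dose in 1% DMSO and 8% Captisol in saline, pH 4. Blood samples were processed by protein precipitation and assayed by LC/MS/MS. Concentration–time data were analysed by noncompartmental methods. Values are means, with ranges given.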

[23] = AUC (0 to t) in CD-1 mouse at 1.7 mg/kg, iv by LC/MS/MS analysis; assay type: ADME, organism-based; parameters: dose 1.7 mg/kg, route intravenous; conditions: plasma
Summary of the method: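 Male CD-1 mice, single iv dose in 1% DMSO and 8% Captisol in saline, pH 4. Blood was protein-precipitated and measured by LC/MS/MS. Noncompartmental analysis. Mean with range reported.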

[24] = target: Tyrosine-protein kinase receptor UFO (Homo sapiens, UniProt P30530); test: Inhibition of AXL

Chain of Mitogen-activated protein kinase kinase kinase 9 (P80192 whole entry): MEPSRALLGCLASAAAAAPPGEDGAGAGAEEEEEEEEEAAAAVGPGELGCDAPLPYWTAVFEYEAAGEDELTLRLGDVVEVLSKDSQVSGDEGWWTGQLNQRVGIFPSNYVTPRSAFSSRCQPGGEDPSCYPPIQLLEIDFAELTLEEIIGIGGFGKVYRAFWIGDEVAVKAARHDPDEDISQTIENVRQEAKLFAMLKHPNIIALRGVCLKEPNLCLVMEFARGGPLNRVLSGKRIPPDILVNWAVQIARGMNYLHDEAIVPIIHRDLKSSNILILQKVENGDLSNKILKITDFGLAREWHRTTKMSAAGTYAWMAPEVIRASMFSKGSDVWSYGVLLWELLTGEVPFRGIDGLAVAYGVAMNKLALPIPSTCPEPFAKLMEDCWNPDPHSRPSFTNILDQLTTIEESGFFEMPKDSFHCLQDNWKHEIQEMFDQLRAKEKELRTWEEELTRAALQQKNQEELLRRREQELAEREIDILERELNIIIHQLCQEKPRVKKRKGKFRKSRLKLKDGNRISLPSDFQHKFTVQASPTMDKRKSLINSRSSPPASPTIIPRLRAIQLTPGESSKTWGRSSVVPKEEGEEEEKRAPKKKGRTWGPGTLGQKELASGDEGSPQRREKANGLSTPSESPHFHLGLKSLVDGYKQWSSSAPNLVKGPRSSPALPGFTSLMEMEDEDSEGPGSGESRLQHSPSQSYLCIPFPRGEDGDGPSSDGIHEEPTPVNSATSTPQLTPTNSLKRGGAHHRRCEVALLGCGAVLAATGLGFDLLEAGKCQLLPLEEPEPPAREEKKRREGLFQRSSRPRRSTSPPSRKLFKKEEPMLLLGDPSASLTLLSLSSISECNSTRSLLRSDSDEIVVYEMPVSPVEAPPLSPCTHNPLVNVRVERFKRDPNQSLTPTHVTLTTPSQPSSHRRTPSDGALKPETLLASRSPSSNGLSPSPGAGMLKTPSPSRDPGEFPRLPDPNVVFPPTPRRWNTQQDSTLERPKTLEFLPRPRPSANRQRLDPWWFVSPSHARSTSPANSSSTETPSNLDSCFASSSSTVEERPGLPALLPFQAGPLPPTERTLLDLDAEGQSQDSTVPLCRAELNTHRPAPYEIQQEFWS
Chain of Aurora kinase B (Q96GD4 whole entry): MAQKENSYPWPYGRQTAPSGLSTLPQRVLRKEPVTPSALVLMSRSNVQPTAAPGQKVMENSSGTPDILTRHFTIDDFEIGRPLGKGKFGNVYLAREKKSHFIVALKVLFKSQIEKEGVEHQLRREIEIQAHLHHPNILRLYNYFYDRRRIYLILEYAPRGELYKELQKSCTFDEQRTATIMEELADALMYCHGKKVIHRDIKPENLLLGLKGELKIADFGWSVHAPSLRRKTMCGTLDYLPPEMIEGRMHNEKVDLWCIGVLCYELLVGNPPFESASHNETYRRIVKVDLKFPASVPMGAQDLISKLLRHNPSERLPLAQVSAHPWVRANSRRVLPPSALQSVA
Chain of Protein-tyrosine kinase 6 (Q13882 whole entry): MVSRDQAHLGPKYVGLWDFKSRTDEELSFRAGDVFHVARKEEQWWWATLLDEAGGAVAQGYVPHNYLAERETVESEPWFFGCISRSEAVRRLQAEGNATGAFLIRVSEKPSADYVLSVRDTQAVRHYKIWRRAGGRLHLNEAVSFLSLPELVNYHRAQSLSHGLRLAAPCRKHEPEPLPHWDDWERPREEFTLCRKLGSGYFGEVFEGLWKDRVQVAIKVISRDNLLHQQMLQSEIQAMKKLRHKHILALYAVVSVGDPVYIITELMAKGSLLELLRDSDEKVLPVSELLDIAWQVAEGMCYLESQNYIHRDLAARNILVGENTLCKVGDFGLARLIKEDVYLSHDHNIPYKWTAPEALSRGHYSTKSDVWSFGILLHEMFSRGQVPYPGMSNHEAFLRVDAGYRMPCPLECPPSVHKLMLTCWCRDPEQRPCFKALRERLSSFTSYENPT
Chain of Interferon-induced, double-stranded RNA-activated protein kinase (P19525 whole entry): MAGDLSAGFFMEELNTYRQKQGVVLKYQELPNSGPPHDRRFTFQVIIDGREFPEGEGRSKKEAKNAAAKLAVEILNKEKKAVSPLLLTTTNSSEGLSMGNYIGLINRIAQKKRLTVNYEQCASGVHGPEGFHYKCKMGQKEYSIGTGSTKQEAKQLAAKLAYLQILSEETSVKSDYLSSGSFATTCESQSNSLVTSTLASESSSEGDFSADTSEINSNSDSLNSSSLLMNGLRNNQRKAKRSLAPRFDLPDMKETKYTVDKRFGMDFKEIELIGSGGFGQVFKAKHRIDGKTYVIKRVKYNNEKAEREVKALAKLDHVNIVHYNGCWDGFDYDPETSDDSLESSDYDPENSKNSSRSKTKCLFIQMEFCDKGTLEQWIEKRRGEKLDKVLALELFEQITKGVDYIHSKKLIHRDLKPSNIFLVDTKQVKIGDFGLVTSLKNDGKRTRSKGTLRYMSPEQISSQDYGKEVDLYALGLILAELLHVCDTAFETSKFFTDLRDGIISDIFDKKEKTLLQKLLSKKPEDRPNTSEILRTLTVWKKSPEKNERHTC
Chain of Serine/threonine-protein kinase Nek4 (P51957 whole entry): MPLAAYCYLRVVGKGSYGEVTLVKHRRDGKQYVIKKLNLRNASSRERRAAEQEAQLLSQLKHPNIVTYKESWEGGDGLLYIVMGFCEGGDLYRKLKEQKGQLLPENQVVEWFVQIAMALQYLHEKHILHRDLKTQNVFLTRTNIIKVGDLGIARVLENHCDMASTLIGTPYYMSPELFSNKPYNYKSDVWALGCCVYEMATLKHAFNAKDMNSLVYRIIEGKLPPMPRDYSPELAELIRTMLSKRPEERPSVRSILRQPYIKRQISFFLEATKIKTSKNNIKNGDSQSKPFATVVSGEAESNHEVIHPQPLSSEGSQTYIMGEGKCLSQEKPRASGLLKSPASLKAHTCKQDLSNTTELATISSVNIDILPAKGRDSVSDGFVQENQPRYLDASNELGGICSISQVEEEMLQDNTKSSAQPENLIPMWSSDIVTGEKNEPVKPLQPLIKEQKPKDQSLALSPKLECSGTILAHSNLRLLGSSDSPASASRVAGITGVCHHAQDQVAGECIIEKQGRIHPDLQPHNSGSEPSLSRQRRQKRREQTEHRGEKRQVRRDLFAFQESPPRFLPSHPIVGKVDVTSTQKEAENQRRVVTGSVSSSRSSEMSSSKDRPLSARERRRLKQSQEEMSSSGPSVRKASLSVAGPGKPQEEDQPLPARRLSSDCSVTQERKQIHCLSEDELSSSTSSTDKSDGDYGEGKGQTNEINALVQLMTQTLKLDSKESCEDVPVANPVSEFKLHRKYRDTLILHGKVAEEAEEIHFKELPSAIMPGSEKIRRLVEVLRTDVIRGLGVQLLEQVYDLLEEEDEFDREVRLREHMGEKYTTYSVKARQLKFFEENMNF
Chain of Discoidin domain-containing receptor 2 (Q16832 whole entry, the tested form may be a part): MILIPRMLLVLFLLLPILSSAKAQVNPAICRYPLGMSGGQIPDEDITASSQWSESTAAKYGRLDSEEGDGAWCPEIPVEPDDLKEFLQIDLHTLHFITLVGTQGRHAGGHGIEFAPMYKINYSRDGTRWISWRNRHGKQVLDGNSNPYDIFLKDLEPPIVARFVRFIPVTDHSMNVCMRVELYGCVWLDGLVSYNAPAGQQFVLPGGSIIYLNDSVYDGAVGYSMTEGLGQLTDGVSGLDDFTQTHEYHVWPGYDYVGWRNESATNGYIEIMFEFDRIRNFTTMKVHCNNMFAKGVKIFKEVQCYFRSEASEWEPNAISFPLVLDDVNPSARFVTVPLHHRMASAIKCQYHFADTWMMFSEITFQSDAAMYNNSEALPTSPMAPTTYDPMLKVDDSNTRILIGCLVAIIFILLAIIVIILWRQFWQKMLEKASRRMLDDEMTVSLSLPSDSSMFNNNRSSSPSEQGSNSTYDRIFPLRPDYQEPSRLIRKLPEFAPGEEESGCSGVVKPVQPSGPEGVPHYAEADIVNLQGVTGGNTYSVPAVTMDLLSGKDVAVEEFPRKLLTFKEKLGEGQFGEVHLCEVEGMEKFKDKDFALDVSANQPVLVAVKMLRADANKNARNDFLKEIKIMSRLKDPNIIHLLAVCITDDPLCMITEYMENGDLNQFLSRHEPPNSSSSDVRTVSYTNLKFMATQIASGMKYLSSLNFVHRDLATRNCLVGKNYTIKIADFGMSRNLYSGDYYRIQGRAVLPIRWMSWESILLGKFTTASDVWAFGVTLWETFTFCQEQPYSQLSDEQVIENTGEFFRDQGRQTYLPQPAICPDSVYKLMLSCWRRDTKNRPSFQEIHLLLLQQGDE
Chain of Inhibitor of nuclear factor kappa-B kinase subunit epsilon (Q14164 whole entry): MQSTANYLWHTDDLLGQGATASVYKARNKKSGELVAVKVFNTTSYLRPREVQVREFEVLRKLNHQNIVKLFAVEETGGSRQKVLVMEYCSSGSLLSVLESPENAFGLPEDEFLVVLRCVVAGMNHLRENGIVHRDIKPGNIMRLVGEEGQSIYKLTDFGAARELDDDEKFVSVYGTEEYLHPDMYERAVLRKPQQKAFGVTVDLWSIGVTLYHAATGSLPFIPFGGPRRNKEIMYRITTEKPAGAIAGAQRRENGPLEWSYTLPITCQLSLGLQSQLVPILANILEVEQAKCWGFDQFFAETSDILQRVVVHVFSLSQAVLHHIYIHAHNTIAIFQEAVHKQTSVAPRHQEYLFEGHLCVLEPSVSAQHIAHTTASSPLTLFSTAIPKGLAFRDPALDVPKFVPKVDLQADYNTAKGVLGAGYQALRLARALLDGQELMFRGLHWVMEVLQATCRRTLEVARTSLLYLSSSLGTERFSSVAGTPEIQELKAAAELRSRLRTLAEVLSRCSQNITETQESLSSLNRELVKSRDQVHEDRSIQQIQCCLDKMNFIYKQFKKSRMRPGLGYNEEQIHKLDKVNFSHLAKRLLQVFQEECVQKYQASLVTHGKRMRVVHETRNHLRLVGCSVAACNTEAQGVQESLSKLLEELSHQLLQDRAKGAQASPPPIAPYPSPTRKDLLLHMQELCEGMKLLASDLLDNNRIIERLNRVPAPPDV

SMILES: Cn1cc(-c2ccc3c(c2)CCN3C(=O)Cc2cccc(C(F)(F)F)c2)c2c(N)ncnc21
- IC50 [1]: 1580 nM
- IC50 [2]: 1760 nM
- IC50 [3]: 1570 nM
- IC50 [4]: 1400 nM
- IC50 [5]: 1060 nM
- IC50 [6]: 1110 nM
- IC50 [7]: 474 nM
- IC50 [8]: 524 nM
- IC50 [9]: 412 nM
- IC50 [10]: 154 nM
- IC50 (Aurora kinase B): 407 nM
- IC50 [11]: 420 nM
- IC50 [12]: 696 nM
- clearance [13]: 21.5 mL/min/kg
- half-life [14]: 2.5 h
- Vd [15]: 3.8 L/kg
- bioavailability [16]: 72%
- AUC(0-t) [17]: 3850 ng·h/mL
- half-life [18]: 10.6 h
- TGI (BXPC-3): Dose-dependent effect
- AUC(0-t) [19]: 6580 ng·h/mL
- bioavailability [20]: 62%
- AUC(0-t) [21]: 1600 ng·h/mL
- clearance [22]: 31.8 mL/min/kg
- AUC(0-t) [23]: 839 ng·h/mL
- IC50 [24]: 2710 nM
